Source: PubChem BioAssay
Compounds with a hit are over-represented: about 3.2% of the library has one in this group of screens.
FAK inh – FAK (human) kinase inhibition; biochemical FAK kinase activity assay; 97,000 tested, 0.84% active; Q05397; inhibition, %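 (tested at 7 µM)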; in the data active = inhibition above about 19%;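 note: 0% = DMSO and 100% = reference compound high control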
Rev-RRE block – inhibitors of HIV-1 Rev-RRE RNA interaction | 97,000 tested, 0.79% active | P05866 | inhibition, % at 8 µM | Rev peptide-RRE RNA binding, FRET;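 active = inhibition above the screen-wide mean plus 3 SD, cut at about 35% in these data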;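 note: 0% = median DMSO wells and 100% = median Neomycin B control wells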
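Test system – labelled RRE RNA duplex and labelled Rev peptide · Reagent – labelled Rev peptide · Doses – one concentration, 8 µM nominal · Incubation – 5 + 15 min at 25 °C · Signal – FRET fluorescence readout · Read-out basis – % inhibition of FRET ratio versus controls · Control set – DMSO wells as 0% and neomycin B wells as 100% inhibition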
DAT uptake mod – changed human dopamine transporter uptake under cocaine IC80; B-score at 10 µM; 110,000 tested, 1.3% active; LLC-PK1 hDAT cells, [14C]-dopamine uptake with cocaine IC80; actives deviate in either direction;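 active = Z score or B-score, a plate-position-corrected score, falls beyond the plate's 99.7% confidence bounds, in either direction; inactive = both scores lie inside the 99.7% bounds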;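 note: scored against the spread of the other compound wells on the same plate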
Target sequence (Q01959 whole entry, looked up): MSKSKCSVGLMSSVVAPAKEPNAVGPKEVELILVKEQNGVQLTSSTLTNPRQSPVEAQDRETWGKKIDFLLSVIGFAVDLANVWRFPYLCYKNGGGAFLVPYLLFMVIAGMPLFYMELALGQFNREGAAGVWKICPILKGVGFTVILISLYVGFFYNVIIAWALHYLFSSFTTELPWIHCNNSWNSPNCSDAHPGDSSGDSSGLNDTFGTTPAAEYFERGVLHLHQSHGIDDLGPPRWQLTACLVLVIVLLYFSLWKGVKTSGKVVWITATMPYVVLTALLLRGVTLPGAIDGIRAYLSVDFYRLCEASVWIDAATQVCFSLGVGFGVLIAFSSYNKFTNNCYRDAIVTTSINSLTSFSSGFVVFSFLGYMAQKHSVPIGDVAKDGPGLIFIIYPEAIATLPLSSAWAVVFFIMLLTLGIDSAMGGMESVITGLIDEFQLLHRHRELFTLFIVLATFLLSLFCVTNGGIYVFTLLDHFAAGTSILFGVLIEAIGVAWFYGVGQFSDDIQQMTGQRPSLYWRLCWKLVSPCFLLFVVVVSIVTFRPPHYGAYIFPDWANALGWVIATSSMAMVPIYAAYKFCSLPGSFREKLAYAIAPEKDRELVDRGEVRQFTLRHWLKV
EphB4 antag – EphB4-ephrin-B2 interaction antagonism; P54760; inhibition, % at 7 µM; 97,000 tested, 0.15% active; EphB4 LBD / TNYL-RAW-Alexa532 peptide, fluorescence polarization; AID 720;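 active = inhibition above the screen-wide mean inhibition plus 3 SD, cut at about 15% in these data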;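 note: 0% = DMSO wells and 100% = excess unlabeled TNYL-RAW peptide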
PLK1 PBD inh – inhibitors of human Plk1 polo box domain binding; 97,000 tested, 0.13% active; AID 693; inhibition, %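 (tested at about 20 µM)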; Plk1 PBD phosphopeptide binding, fluorescence polarization; in the data active = inhibition above about 34%, passing the limit was not always enough
PLK1 kinase inh – blocks human PLK1 kinase activity. 97,000 tested, 0.53% active. inhibition, % at 10 µM. recombinant PLK1 kinase, TR-FRET peptide phosphorylation;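 active = inhibition of 50% or more in the single-concentration screen; inactive = inhibition below 50%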;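 note: 0% = DMSO max control and 100% = H-89 dihydrochloride min control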
The depositor's hits bear a star; nt = no result given; [ ] = remark or other dose.

SMILES	FAK inh	Rev-RRE block	DAT uptake mod	EphB4 antag	PLK1 PBD inh	PLK1 kinase inh
Cc1cccc(C(=O)NNC(=O)c2cc3cc4ccccc4nc3s2)c1	0	20	0.45	0	25	-9
C=CCN1C(=O)C(Cc2ccc(OC)cc2)S/C1=N\N=C\c1cccs1 (stereo unspecified)	1	-2	3*	0	7	-7
Cc1ccc(C)c(N(CC(=O)N/N=C/c2ccc(-c3ccc([N+](=O)[O-])cc3)o2)S(=O)(=O)c2ccccc2)c1	3	33	0.047	-7	-14	-3
O=C(NCCN1CCN(c2ccccc2)CC1)C1CCN(S(=O)(=O)N2CCOCC2)CC1	-2	0	-1	-1	-9	56*
Cc1nnc(NC(=O)c2sc3nc(-c4cccs4)cc(C(F)(F)F)c3c2N)s1	16	99*[fluorescence artefact?]	0.91	0	-104	-42
C=CCn1c(=O)c2ccccc2n2c(SCc3cc(=O)n4ccsc4n3)nnc12	1	3	2.8*	-4	-5	-7
Brc1ccc(Oc2ncc(CN3CCOCC3)s2)cc1	4	3	2.4	1	-10	-7
O=C(C1=C[C@@H](c2ccc(Br)cc2)C[C@@H](OCc2ccc(CO)cc2)O1)N1CCN(Cc2ccc3c(c2)OCO3)CC1	nt	nt	0.14	nt	nt	nt
O=C1CC(N2CCN(c3cccc(C(F)(F)F)c3)CC2)C(=O)N1c1ccccc1F (stereo unspecified)	0	15	3.2*	2	3	-3
C=CCN1C(=O)/C(=C/c2ccc(N(C)C)cc2)S/C1=N\c1nnc(CC)s1	-2	131*[fluorescence artefact?]	nt	-2	-91	-40
CCn1c2ccccc2c2nnc(SCC(=O)Nc3c(C)n(C)n(-c4ccccc4)c3=O)nc21	-3	0	2.6	0	9	-13
S=c1[nH]nc(C2CCCCC2)n1/N=C/c1cccs1	-4	-3	nt	-9	19	-4
O/N=C1/CC/C(=N\O)c2nn(-c3ccccc3)nc21	nt	nt	-8*	nt	nt	nt
CCc1cc2c(CN3CCN(C)CC3)cc(=O)oc2cc1O	3	6	-9.5*	3	0	2
Cc1cc(Nc2ccc(F)c(Cl)c2)n2ncnc2n1	nt	nt	-0.34	nt	nt	nt
COc1ccccc1N1CCN(C(=O)c2ccc(NC(C)=O)cc2)CC1	-6	2	-3.1*	-6	-18	-8
COc1cc2cc(C(c3nnnn3C3CCCC3)N3CCCCC3)c(=O)[nH]c2cc1OC (stereo unspecified)	0	10	0.66	4	-8	-11
CN(C)c1ccc(/C=C/C(=O)c2cccc(Br)c2)cc1	0	131*[fluorescence artefact?]	0.42	1	-181	-38
Cc1cccc(CN2[C@@H](CC(C)C)COCCS2(=O)=O)c1	nt	nt	-0.96	nt	nt	nt
Cc1cc(/C=C2\SC(=S)N(Cc3ccco3)C2=O)c(C)n1-c1cccnc1	4	95*[fluorescence artefact?]	nt	-9	-153	-22
Cc1cccc(N2CCN(C(=O)C3CCN(S(=O)(=O)c4cccnc4)CC3)CC2)c1C	-4	10	1.8	5	-2	-2
CC(=Nc1cccc(O)c1)c1sc2ccccc2c1O	3	48*	-0.29	-3	-121	-8
CC1CCCC(C)N1C(=O)Cn1cc(/C=C2/C(=O)Nc3ccccc32)c2ccccc21 (stereo unspecified)	5	11	1.8	2	-13	-9
O=C(C1CC1)N1CCc2cc(Br)cc(S(=O)(=O)N3CCCCCC3)c21	nt	nt	6*	nt	nt	nt
CCCC(=O)N1CCN(c2ccc(NC(=S)NC(=O)CC)cc2)CC1	3	-2	-0.27	-2	6	-6
SMILES	FAK inh	Rev-RRE block	DAT uptake mod	EphB4 antag	PLK1 PBD inh	PLK1 kinase inh
Cc1cc(/C=C2/SC(=S)N(c3cccc(C(F)(F)F)c3)C2=O)c(C)n1-c1cccnc1	-1	44*	0.019	4	-137	-42
COc1ccc(C2(CNC(C)=O)CCOCC2)cc1OC	1	6	-0.033	-7	12	62*
C/C(=N\NC(=O)c1ccc(Cl)cc1)c1ccc(Br)s1	6	2	0.68	-4	67*	-7
S=C1NNC2(NN1)C1CC3CC(C1)CC2C3	-2	6	-0.87	3	-7	56*
C=CCN1C=CC(=C/C=C(/C#N)C(=O)OCC)C=C1	0	138*[fluorescence artefact?]	-2.6*	0	-193	-40
c1coc(CNc2ncnc3nc[nH]c23)c1	nt	nt	0.086	nt	nt	nt
O=C(CN1CCC(n2nnc3ccccc32)CC1)Nc1ccc2c(c1)CCC2	3	13	3.1*	0	-18	-9
CC(=O)c1cccc(NC(=O)NC(C)c2ccncc2)c1 (stereo unspecified)	1	4	-0.44	6	-2	15
CC1CN(S(=O)(=O)c2cccc(-c3csc(-c4ccccc4)n3)c2)CC(C)O1 (stereo unspecified)	-1	12	2.4*	4	1	-10
O=C(O)c1nn(-c2ccccc2)nc1-c1nn(-c2ccccc2)nc1C(=O)O	-9	6	-1.1	-1	17	-5
Cc1ccc(-n2ncc3c(=O)n(CC(=O)OCc4ccccc4)cnc32)cc1	-6	4	0.085	-3	7	-10
CCOC(=O)C1=C(CSc2nc3c(cc2C#N)CCC3)OC(N)=C(C#N)C1c1ccccc1 (stereo unspecified)	-7	21	0.23	6	15	-14
CCC1=NN2C(=N)/C(=C\c3ccc(SCc4ccco4)o3)C(=O)N=C2S1	-2	36*	0.91	0	-23	-15
O=C1/C(=C\c2ccc3c(c2)OCO3)CCC/C1=C/c1ccc2c(c1)OCO2	-1	28	nt	4	-24	1
Cc1ccc(S(=O)(=O)NC2=C(N3CCN(c4ccccc4F)CC3)C(=O)c3ccccc3C2=O)cc1	15	4	2	-6	-20	-3
COc1ccc(C(=O)Nn2c(SCC(=O)NCC3CCCO3)nc3ccccc3c2=O)cc1 (stereo unspecified)	-8	4	-8.4*	0	-18	-3
Fc1cccc2sc(Nc3nnc(-c4ccccc4)o3)nc12	-10	1	0.037	-6	-37	-22
CCCC(=O)Nc1ccc(C(=O)NNC(=O)c2ccco2)cc1	3	8	0.61	6	-19	-12
O=C(NCc1cccnc1)c1cc(-c2ccccc2)on1	0	4	3.6*	-1	-2	-10
COc1ccc(Cl)cc1S(=O)(=O)N1CCN(c2ccc(F)cc2)CC1	8	17	0.0026	7	1	-8
COCCNC(=O)c1c(N)n(CCC2=CCCCC2)c2nc3ccccc3nc12	3	56*	0.81	3	-32	-8
CCOC(=O)C1=C(CSc2nc3c(cc2C#N)CN(C)CC3)OC(N)=C(C#N)C1c1ccccc1 (stereo unspecified)	17	57*	1.3	2	2	-4
Cc1cc(C)c2c(=O)[nH]c(SCC(=O)Nc3ccc(N(C)C)cc3)nc2n1	7	-1	0.057	5	24	40
O=C(Nc1ccc(N2CCCC2)cc1)c1ccccc1F	63*	7	0.19	5	10	-7
